The values below come from PMC3151333 (Cancer prevention research (Philadelphia, Pa.), 2011).

Where two headings read alike, the source gives them in different places.

Series [1] is classed as in vivo, human. Particulars: for glucuronide of the parent anthocyanin in saliva (selected ion chromatograms): five minute Rinse III saliva samples; for saliva samples with cyanidin-3 sambubioside glucuronides detected: Rinse III.
Series [2] is classed as in vivo, human.
The conditions of series [3]: 240 minute time point following 10% BRB gel application; cited from earlier work.
The subject of the next series is β-glucosidase. In kind it is biochemical, human. The note with it: 0.12% in PBS, 3 minute rinse.
The conditions of series [4]: cited from earlier work.
Another series relates to rat liver microsomes. Description: Incubation of cyanidin-3 sambubioside with rat liver microsomes. The series is classed as in vitro ADME. Particulars: similar retention time and tandem mass spectra as in saliva.
Series [5] can be described thus: Detection of protocatechuic acid O-glucuronide. In kind it is in vivo, human. The essentials: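 Donors rinsed vigorously with 15 ml augmented BRB rinse (10% final BRB) for 3 min. Saliva was collected at timed intervals, acidified with 5% final formic acid and stored at −80°C. Ion-trap LC-MS coupled to HPLC was tuned by infusing a synthetic PCAOG standard. The run used full scan, zoom scan and CID product-ion scan, and the 329.0>153.0 transition was monitored at 35% energy.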

Series [6] is described as follows: LC-MS/MS determination of protocatechuic acid. In kind it is in vivo, human. Particulars: for donors whose saliva contained detectable PCA: final (240 minute) time point, 0.2 ng/ml detection limit.
Setting [7] is: after ingestion of a 300 mg dose.

As for `OC[C@H]1O[C@@H](Oc2cc3c(O)cc(O)cc3[o+]c2-c2ccc(O)c(O)c2)[C@H](O)[C@@H](O)[C@@H]1O` [cyanidin 3-glucoside], the “glucuronide of the parent anthocyanin in saliva (selected ion chromatograms)” value in series [1] is recorded as “did not reveal any novel peaks”. Moreover, in series [2] (in vivo), the “salivary BRB anthocyanin level, Rinse I relative to Rinse III” value was “significantly higher” and the “salivary anthocyanin level, Rinse II relative to Rinse I” value was “significantly lower”.
On to cyanidin-3 sambubioside glucuronides, for which the “saliva samples with cyanidin-3 sambubioside glucuronides detected” value in series [1] (30 minute samples) is 3 of 6; in series [1] (five minute time point samples) it was 6 of the 6. Also, the “cyanidin 3-sambubioside glucuronides in saliva” value in series [1] (after the 30 minute post rinse samples) is “no cyanidin 3-sambubioside glucuronides were observed”.
Regarding `C[C@@H]1O[C@@H](OC[C@H]2O[C@@H](Oc3cc4c(O)cc(O)cc4[o+]c3-c3ccc(O)c(O)c3)[C@H](O)[C@@H](O)[C@@H]2O)[C@H](O)[C@H](O)[C@H]1O` [cyanidin 3-rutinoside], in series [3], the “donors retaining any salivary anthocyanins, including rutinoside” value is given as 3 out of 5. Further, in series [1], the “glucuronide of the parent anthocyanin in saliva (selected ion chromatograms)” value is reported as “did not reveal any novel peaks”. Moreover, in series [2] (in vivo), the “donors showing detectable rutinoside in saliva” value is 10 out of 10; the “rutinoside levels in saliva (mean ± S.D.)” value is 2287.12 ± 489.55 µg/mL; the “salivary BRB anthocyanin level, Rinse I relative to Rinse III” value was “significantly higher”.
For the compound `Oc1cc(O)c2cc(O)c(-c3ccc(O)c(O)c3)[o+]c2c1` [cyanidin], the “time by which salivary cyanidin levels were undetectable” value in series [2] (all samples from all rinses) was no more than 60 min. Further, in series [2] (up to 5 minute post rinse, all three rinse groups, all donors), the “aglycone cyanidin in early saliva samples” value is given as “detectable levels”.
Consider `[H]/N=C(\N/C(=N/[H])NCCCCCCNC(=N)NC(=N)Nc1ccc(Cl)cc1)Nc1ccc(Cl)cc1` [chlorhexidine gluconate], for which, in the series with β-glucosidase, the “donors retaining appreciable functional β-glucosidase activity following rinsing” value is recorded as 10 of 11. Moreover, the “decrease in β-glucosidase in saliva following rinsing (mean ± s.e.m)” value in the series with β-glucosidase (saliva 15 minutes after rinsing, n=11, p<0.001) is reported as 69.43% ±7.24. Also, in series [4] (setting [7]), the “mean peak plasma levels” value was 0.206 µg/g and the “time of mean peak plasma levels” value was 30 min. Moreover, in series [4], the “absorption from the gastrointestinal tract” value is “poorly absorbed”; the “fraction retained in the oral cavity following rinsing” value is recorded as roughly 30%; the “persistence in human saliva after rinsing” value was “at least 12 hours”; the “retention by local adsorption, then slowly released over time” value is “approximately 30%”.
Take `OC[C@H]1O[C@@H](Oc2cc3c(O)cc(O)cc3[o+]c2-c2ccc(O)c(O)c2)[C@H](O[C@@H]2OC[C@@H](O)[C@H](O)[C@H]2O)[C@@H](O)[C@@H]1O.[Cl-]` [cyanidin 3-sambubioside]: in the series on rat liver microsomes, the “metabolite formation on incubation with rat liver microsomes” value was “generated cyanidin-3 sambubioside glucuronides”. In series [2] (in vivo), the “salivary BRB anthocyanin level, Rinse I relative to Rinse III” value is on record as “significantly higher”.
With “protocatechuic acid O-glucuronide [PCAOG]”, the “PCAOG peaks in later time point saliva samples” value in series [5] (30, 60, 120 and 240 min after Rinse III, either donor) is recorded as “did not reveal any peaks”. In addition, the “donors with PCAOG peak detected in saliva” value in series [5] (5 min saliva sample after Rinse III) was 1 of the 2.
Turning to `O=C(O)c1ccc(O)c(O)c1` [PCA, protocatechuic acid], the “retention in saliva after rinsing” value in series [6] (BRB rinses) is on record as “up to 4 hours”. The “donors whose saliva contained detectable PCA” value in series [6] (Rinse I) is recorded as 2 of 10; in series [6] (Rinse II) it was 2 of 10; in series [6] (Rinse III) it was 6 of 10.
